Tests used:
PikCD50N/H238A-RhFRED = test: Total turnover number; format: biochemical; conditions: PikCD50N/H238A-RhFRED double mutant
How it was run: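 Double mutant made by adding H238A to the PikCD50N-RhFRED fusion, to probe the H238 H-bond to the anchoring-group carbonyl. TTN is expressed relative to moles of enzyme.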

PikCD50N-RhFRED [1] = target: T1, PikCD50N-RhFRED (Streptomyces venezuelae, UniProt O87605, D50N); test: Spectroscopic equilibrium substrate binding assay, PikCD50N-RhFRED
T1 sequence (O87605 1-416 D50N): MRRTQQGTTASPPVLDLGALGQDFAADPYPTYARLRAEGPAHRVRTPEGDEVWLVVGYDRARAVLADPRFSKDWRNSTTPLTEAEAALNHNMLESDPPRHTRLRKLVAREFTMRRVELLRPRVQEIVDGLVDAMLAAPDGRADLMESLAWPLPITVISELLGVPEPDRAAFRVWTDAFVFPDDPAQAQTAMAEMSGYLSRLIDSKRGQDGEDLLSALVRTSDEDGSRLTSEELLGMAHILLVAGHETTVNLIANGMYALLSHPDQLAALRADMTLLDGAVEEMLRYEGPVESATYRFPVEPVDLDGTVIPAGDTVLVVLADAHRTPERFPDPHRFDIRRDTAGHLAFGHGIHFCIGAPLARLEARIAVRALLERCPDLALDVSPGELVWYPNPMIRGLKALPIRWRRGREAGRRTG
T1 sequence (Q8KU27 445-773 partner): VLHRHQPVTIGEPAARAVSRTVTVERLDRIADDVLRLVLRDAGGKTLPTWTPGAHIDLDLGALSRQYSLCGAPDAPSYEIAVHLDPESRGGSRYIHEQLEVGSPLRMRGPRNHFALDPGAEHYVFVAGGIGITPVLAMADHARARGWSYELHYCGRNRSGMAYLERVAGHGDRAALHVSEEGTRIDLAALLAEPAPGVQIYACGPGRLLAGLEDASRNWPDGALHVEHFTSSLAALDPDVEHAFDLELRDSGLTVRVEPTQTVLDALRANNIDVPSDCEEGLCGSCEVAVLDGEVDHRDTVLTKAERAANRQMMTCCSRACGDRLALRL

PikCD50NH238A = target: T2, PikCD50NH238A (Streptomyces venezuelae, UniProt O87605, D50N/H238A); test: Spectroscopic equilibrium substrate binding assay, PikCD50NH238A mutant
T2 sequence (O87605 1-416 D50N/H238A): T1 sequence (O87605 1-416 D50N)
T2 sequence (Q8KU27 445-773 partner): T1 sequence (Q8KU27 445-773 partner)

PikCD50N-RhFRED [2] = target: T1, PikCD50N-RhFRED; test: PikCD50N-RhFRED analytical-scale enzymatic reactions; format: biochemical; conditions: for hydroxylation by PikCD50N-RhFRED (result in words): 0.5 mol % enzyme (5 μM enzyme, 1 mM substrate); for preferred site of hydroxylation (regioselectivity in words): PikCD50N-RhFRED

Structure (SMILES) | TTN D50NH238A (PikCD50N/H238A-RhFRED) | Kd (PikCD50N-RhFRED [1]) | Kd (PikCD50NH238A) | hydroxylation by PikCD50N-RhFRED (result in words) (PikCD50N-RhFRED [2]) | preferred site of hydroxylation (regioselectivity in words) (PikCD50N-RhFRED [2])
CC[C@H]1OC(=O)[C@H](C)[C@@H](OC(=O)CCCN(C)C)[C@@H](C)C[C@@H](C)C(=O)/C=C/[C@H]1C [compound 10] | 853 ± 38 | 123 ± 14 µM | 168 ± 19 µM | – | –
CC[C@H]1OC(=O)[C@H](C)[C@@H](OC(=O)c2ccccc2CN(C)C)[C@@H](C)C[C@@H](C)C(=O)/C=C/[C@H]1C [compound 14] | 491 ± 26 | – | – | converted to monohydroxylated products | favor C-12 hydroxylation
CC[C@H]1OC(=O)[C@H](C)[C@@H](OC(=O)c2cccc(CN(C)C)c2)[C@@H](C)C[C@@H](C)C(=O)/C=C/[C@H]1C [16b] | 922 ± 35 | – | – | converted to monohydroxylated products | highly regioselective allylic hydroxylation at C-10
CC[C@H]1OC(=O)[C@H](C)[C@@H](OC(=O)[C@H]2CCCN2C)[C@@H](C)C[C@@H](C)C(=O)/C=C/[C@H]1C [12a] | 542 ± 30 | 47 ± 3 µM | 19 ± 1.3 µM | – | preferential C-10 hydroxylation
CC[C@H]1OC(=O)[C@H](C)[C@@H](OC(=O)CCN(C)C)[C@@H](C)C[C@@H](C)C(=O)/C=C/[C@H]1C [8b] | 870 ± 38 | 81 ± 15 µM | 161 ± 25 µM | – | –
CC[C@H]1OC(=O)[C@H](C)[C@@H](OC(=O)c2ccc(CN(C)C)cc2)[C@@H](C)C[C@@H](C)C(=O)/C=C/[C@H]1C [16a] | 816 ± 33 | – | – | converted to monohydroxylated products | highly regioselective allylic hydroxylation at C-10
CC[C@H]1OC(=O)[C@H](C)[C@@H](OC(=O)[C@@H]2CCCN2C)[C@@H](C)C[C@@H](C)C(=O)/C=C/[C@H]1C [12b] | 538 ± 20 | 28 ± 5.4 µM | 21 ± 0.7 µM | – | preferential C-10 hydroxylation

From article PMC4012894 (Journal of the American Chemical Society, 2014)
